From PubChem
INS promoter act = activators of insulin promoter-driven GFP, primary screen, imaging, TRM-6 cells (human fetal islet line), eGFP reporter, cell count | plate-scaled: unstimulated 0, stimulated control 100 | activation, % at 2 µM | hit rate 0.81% among 130,000;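 active means activation at 2 µM above a set limit, confirmed on inspection of the cell images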;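 further: share of cells whose green reporter signal exceeds an intensity cutoff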
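Material: TRM-6 insulin promoter–eGFP reporter cells. Buffer or medium: Low-glucose (5.5 mM) medium with tamoxifen. Probe or stimulus: tamoxifen at 0.75 µM added at seeding for reporter induction. Times: tamoxifen pre-incubation 15 h overnight, then compound exposure 48 h at 37 °C. Detection: high-content imaging of fixed cells with Hoechst nuclear stain.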
* hit, by the source's call; [ ] = remark or other dose. Only a selection was taken, and hits are over-represented in it overall.

For CN1C2C=C3C(C#N)=C(N)C(C#N)(C#N)C(c4ccc(Br)cc4)C3C1CC2 (stereo not drawn) the results were INS promoter act 281.
`NNC(=O)COc1cccc(Oc2ccccc2)c1` gave INS promoter act 0.
Screening CCOC(=O)C1=C(CSc2nc(C)cc(C)c2C#N)OC(N)=C(C#N)C1c1ccccc1 (stereo not drawn) returned INS promoter act 3.
Screening Cc1cc(Oc2nnnn2-c2ccccc2)ccc1Cl returned INS promoter act 4.
`C=CCn1c(C)cc(C(=O)COC(=O)CNC(=O)c2ccccc2)c1C` gave INS promoter act -67.
O=C(CCCn1c(=S)[nH]c2cc3c(cc2c1=O)OCO3)NC1CC1 was read as INS promoter act 4.
`CCC(Sc1nc2sc(C(=O)OC)c(C)c2c(=O)n1N)C(=O)NCC1CCCO1` (stereo not drawn) gave INS promoter act 0.
Screening Cc1ccc(C(=O)c2cc([N+](=O)[O-])ccc2N2CCCCC2)c(C)c1 returned INS promoter act 148.
COc1cc(/C=C2/NC(=O)NC2=O)cc(Br)c1OCc1ccc(C(=O)O)cc1 was read as INS promoter act 8.
`Cc1ccc(NC(=O)CN(C)C(=O)CSc2nc3ccccc3o2)cc1` gave INS promoter act 3.
For Cc1cc(NS(=O)(=O)c2ccc(NC(=O)NC(C)(C(F)(F)F)C(F)(F)F)cc2)no1 the results were INS promoter act -4.
For COc1ccc(NS(=O)(=O)c2ccc(SC)cc2)c(OC)c1 the results were INS promoter act 4.
`COc1ccc(-c2cc(C(F)(F)F)c(C#N)c(SCC(=O)Nc3ccc(C)cc3)n2)cc1` gave INS promoter act 8.
COc1ccccc1NC(=O)Nc1nc(C(C)(C)C)cs1 was read as INS promoter act -4.
CCCc1nn(CCc2ccccn2)c(N)c1CC was read as INS promoter act -69.
C=CCn1c(COc2cccc3ccc(C)nc23)nnc1SCC(=O)O was read as INS promoter act 450*.
`CC(Oc1ccc(Cl)cc1Cl)C(=O)NC1CCSC1=O` (stereo not drawn) gave INS promoter act 9.
CCOC(=O)N1CCC(Nc2c(-c3ccccc3)c(=O)c2=O)CC1 was read as INS promoter act 86*.
Screening CCC(C)N1C(=O)CCC1C(=O)O (stereo not drawn) returned INS promoter act 0.
Screening COc1ccc(CNC(=O)Cc2nn(C)c(=O)c3ccccc23)cc1 returned INS promoter act 3.
COC(=O)c1cc(OC)c(OC)cc1NC(=O)c1ccoc1C was read as INS promoter act 311.
For CC(=O)Nc1cccc(NC(=O)CSc2nnnn2C(C)C)c1 the results were INS promoter act 3.
O=C(c1ccco1)N1CCN(C(c2ccccn2)c2nnnn2C2CCCC2)CC1 (stereo not drawn) was read as INS promoter act 195.
`COc1ccc(NC(=O)c2sc3nc(Cc4ccccc4)cc(C(F)(F)F)c3c2N)cc1OC` gave INS promoter act 5.
For Cc1ccc(NC(=O)CCC(=O)OCC(=O)c2ccc(-c3ccccc3)cc2)cc1 the results were INS promoter act -24.
`Nc1c(C(=O)Nc2nccs2)sc2nc(-c3cccs3)cc(C(F)(F)F)c12` gave INS promoter act 182*[may fluoresce].
`O=C(CSc1nc2ccccc2s1)N/N=C/c1ccc(C(=O)O)cc1` gave INS promoter act 161*.
`CCCCN(CC)CCNC(=O)CNC(=O)Cn1ccc2ccccc2c1=O` gave INS promoter act 8.
Screening COc1ccc(OC)c(S(=O)(=O)Nc2ccc(O)c3ccccc23)c1 returned INS promoter act 450*.
`CCCN1C(=O)/C(=C/c2ccncc2)SC1=S` gave INS promoter act -7.
`O=S(=O)(NC1CCCCC1Nc1ccccc1)c1ccccc1` (stereo not drawn) gave INS promoter act -3.
COc1cc2c(cc1OC)/C(=C/c1ccc(Br)cc1)C(=O)OC2 was read as INS promoter act -71.
Screening Cc1ccnc(SCc2cc(=O)c(OC(=O)c3ccccc3)co2)n1 returned INS promoter act 428*.
Cc1ccccc1CN1CCc2c(OCC(=O)N3CCCc4ccccc43)cccc2C1=O was read as INS promoter act 128*.
Screening CCSc1ncc(C)cc1[N+](=O)[O-] returned INS promoter act -6.
For COc1ccc(CC(=O)Nc2c3c(nn2-c2ccccc2C)CS(=O)C3)cc1 (stereo not drawn) the results were INS promoter act 456*.
`Cc1csc(NC(=O)CSc2ccc3nnc(-c4ccncc4)n3n2)n1` gave INS promoter act 0.
For CCOC(=O)C(NC(=O)Nc1ncccn1)(Oc1ccccc1)C(F)(F)F (stereo not drawn) the results were INS promoter act 190*.
Screening COc1cc(NC(=O)C/C(C)=N/NC(=O)c2cccc(O)c2)c(OC)cc1Cl returned INS promoter act -7.
`COc1ccc(Br)cc1C(=O)O` gave INS promoter act -9.
Cc1ccc(C)c(NC2=C(Cl)C(=O)OC2OC(C)C)c1 (stereo not drawn) was read as INS promoter act -7.
